Measurements: ChEMBL document CHEMBL1138888, “Activity of and initial mechanistic studies on a novel antileishmanial agent identified through in silico pharmacophore development and database searching” (J Med Chem, 2006)
Active and inactive are the calls of the source. The rule behind the calls is not given here.

Key:
Leishmania donovani [1] = assay: Antileishmanial activity against Leishmania donovani axenic amastigotes; format: functional, organism-based
How it was run: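 L. donovani axenic amastigotes (MHOM/SD/62/1S-CL2D), adapted from promastigotes and kept at 37 °C in amastigote medium. 6 × 10^4 cells per well, 2-fold compound dilution series, 3 days at 37 °C in 5% CO2. Growth read by tetrazolium (CellTiter) absorbance at 490 nm. IC50 taken from a four-parameter dose-response fit; three or more separate experiments, error given as SD.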

Leishmania donovani [2] = assay: Cell cycle arrest in Leishmania donovani promastigotes by accumulation at G2/S phase at 2 uM; format: functional, organism-based; conditions: in the assay text read “G2/M phase” for “G2/S phase”
How it was run: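 L. donovani promastigotes at 5 × 10^6 cells/mL in RPMI-based promastigote medium with 10% HI-FBS, treated or given vehicle (1% DMSO) for 2 days at 25 °C. Cells then methanol-fixed and stained with propidium iodide (10 µg/mL) with Triton X-100 and RNase A. DNA content per cell measured by flow cytometry; histograms representative of three experiments.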

Leishmania sp. = assay: Inhibition of Leishmania tarentolae tubulin assembly; format: functional
How it was run: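 Purified L. tarentolae tubulin at 1.5 mg/mL in […] pH 6.9 with 1 mM MgCl2, 1 mM EGTA, 10% DMSO and 1 mM GTP, incubated at 30 °C with or without compound (2 or 20 µM tested). Assembly followed as turbidity at 351 nm.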

Leishmania mexicana [3] = assay: Reduction in Leishmania mexicana infection in mouse J774 macrophage at 8 uM; format: functional; set-up: scale not given: the % may be the effect or the level left
How it was run: (§1)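 J774 macrophages (1 × 10^5 per well) allowed to adhere overnight, then infected with 1 × 10^6 L. mexicana promastigotes (MNYC/BCZ/62/M379) overnight at 33 °C. After washing, treated with compound or 1% DMSO vehicle for 3 days at 33 °C, methanol-fixed and Giemsa-stained. Percent reduction of infection is relative to controls; average ± range of two experiments.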

Leishmania mexicana [4] = assay: Reduction in Leishmania mexicana infection in mouse J774 macrophage at 4 uM; format: functional; set-up: scale not given: the % may be the effect or the level left; how it was run: as §1
Vero = assay: Antiproliferative activity against Vero cell; format: functional, cell-based; conditions: Chlorocebus sabaeus
How it was run: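 Vero cells grown in alpha-MEM with Glutamax-I, 10% heat-inactivated FBS, penicillin/streptomycin. 1 × 10^3 cells per well seeded with compounds over a 2-fold dilution series, run like the amastigote assay: 3 days at 37 °C, humidified, 5% CO2. Growth read by tetrazolium (CellTiter) absorbance at 490 nm. IC50 from four-parameter dose-response fit; three or more separate experiments.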

Leishmania donovani [5] = assay: Reduction in Leishmania donovani load in infected BALB/c mouse at 50 mg/kg/day, ip; format: functional; conditions: route intraperitoneal
How it was run: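 BALB/c mice, 12 weeks old, infected i.v. (tail vein) with 1 × 10^7 hamster-spleen-derived L. donovani amastigotes. After 7 days, dosed i.p. daily for 5 days in 0.5% methylcellulose/0.1% Tween-80/10% DMSO in water; vehicle controls run. Killed 4 days after treatment. Liver burden scored as LDUs from Giemsa-stained smears; mean ± SD of five mice.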

Leishmania mexicana [6] = assay: Reduction in Leishmania mexicana infection in mouse J774 macrophage at 2 uM; format: functional; set-up: scale not given: the % may be the effect or the level left; how it was run: as §1
Leishmania mexicana [7] = assay: Reduction in Leishmania mexicana infection in mouse J774 macrophage at 125 nM; format: functional; set-up: scale not given: the % may be the effect or the level left; how it was run: as §1
Leishmania mexicana [8] = assay: Reduction in Leishmania mexicana infection in mouse J774 macrophage at 25 nM; format: functional; set-up: scale not given: the % may be the effect or the level left; how it was run: as §1
Leishmania mexicana [9] = assay: Reduction in Leishmania mexicana infection in mouse J774 macrophage at 50 nM; format: functional; set-up: scale not given: the % may be the effect or the level left; how it was run: as §1

| Structure (SMILES) | IC50 (Leishmania donovani [1]) | also measured |
| --- | --- | --- |
| COc1ccc([N+](=O)[O-])c(OC)c1C(=O)NCCCn1ccnc1 | > 100 µM | – |
| Cc1cc(Sc2nnc3oc(O)cc(C)c2-3)c(C)cc1Cl | 39 µM | – |
| Cc1cc(Sc2c([N+](=O)[O-])cc(C(F)(F)F)cc2[N+](=O)[O-])c(Cl)cc1Cl | 0.5 µM | Activity (Leishmania donovani [2]): inactive; Activity (Leishmania sp.): inactive; Activity (Leishmania mexicana [3]): 68%; Activity (Leishmania mexicana [4]): 43%; IC50 (Vero): 5.3 µM; Activity (Leishmania donovani [5]): 1583; Activity (Leishmania mexicana [6]): 13% |
| Cc1cc(S(=O)(=O)c2c([N+](=O)[O-])cc(C(F)(F)F)cc2[N+](=O)[O-])c(Cl)cc1Cl | 2.3 µM | IC50 (Vero): 24 µM |
| O=C1NC(=O)c2c1ccc(Sc1c(Cl)cccc1Cl)c2[N+](=O)[O-] | 60 µM | – |
| CCCCN(CCCC)c1c([N+](=O)[O-])cc(S(=O)(=O)Nc2cccc(F)c2)cc1[N+](=O)[O-] | 5.7 µM | – |
| O=C(O)c1ccccc1C(=O)NCCNc1ccc(C(F)(F)F)cn1 | > 100 µM | – |
| OC(CNCc1ccc(Cl)cc1Cl)Cn1c(-c2ccc(F)cc2)cc2ccccc21 (stereo not drawn) | 37 µM | – |
| C[C@@H]1[C@H](O)[C@@H](C)/C=C/C=C/C=C/C=C/C=C/C=C/C=C/[C@H](O[C@@H]2O[C@H](C)[C@@H](O)[C@H](N)[C@@H]2O)C[C@@H]2O[C@](O)(C[C@@H](O)C[C@@H](O)[C@H](O)CC[C@@H](O)C[C@@H](O)CC(=O)O[C@H]1C)C[C@H](O)[C@H]2C(=O)O [AMPHOTERICIN B] | – | Activity (Leishmania mexicana [7]): 96%; Activity (Leishmania mexicana [8]): 44%; Activity (Leishmania mexicana [9]): 76% |
| CCCCN(CCCC)c1c([N+](=O)[O-])cc(S(=O)(=O)Nc2ccc(F)cc2)cc1[N+](=O)[O-] | 5.6 µM | – |

Second part, led by results:

| IC50 (Leishmania donovani [1]) | Structure (SMILES) | also measured |
| --- | --- | --- |
| 66.6 µM | Cc1nc(-c2ccc(S(=O)(=O)Nc3ccc(Br)cc3Cl)s2)cs1 | – |
| 21 µM | Cc1cc(C(=O)O)c(Sc2nccn2-c2ccc(Cl)cc2Cl)nc1C#N | – |
| > 100 µM | COc1ccccc1NC(=O)CSCc1cnc(C)c(O)c1O | – |
| > 100 µM | CC(=O)c1ccc(OCc2ccc(Cl)c(Cl)c2)c([N+](=O)[O-])c1 | – |
| > 100 µM | COc1ccc(CCNc2ccc(C(F)(F)F)cc2[N+](=O)[O-])cc1OC | – |
| > 100 µM | CSc1cccc(-n2c(S)nnc2CCc2ccc(O)cc2)c1 | – |
| 25 µM | O=S(=O)(Nc1ccc(Oc2ccc(C(F)(F)F)cc2)cc1)c1cc(Cl)c(Cl)cc1Cl | – |
| 2.5 µM | CCCN(CCC)c1c([N+](=O)[O-])cc(S(=O)(=O)Nc2cccc(F)c2)cc1[N+](=O)[O-] | – |
| > 100 µM | O=C(CSCc1cccc(C(F)(F)F)c1)c1ccc(OCc2ccc(F)cc2)cc1 | – |
| 72 µM | O=S(=O)(c1ccc(Cl)cc1)N1CCCN(Cc2ccc(Cl)cc2Cl)CC1 | – |
| > 100 µM | COc1cc(C2SCCS2)cc(Br)c1Oc1cc(C)c(C(F)(F)F)cc1[N+](=O)[O-] | – |
| 80 µM | O=[N+]([O-])c1ccc(Oc2c(Cl)cccc2Cl)c(Cl)c1Oc1c(Cl)cccc1Cl | – |
| 32 µM | Cc1cc(C)c(-n2nnnc2SCc2ccc(C(F)(F)F)cc2)c(C)c1 | – |
